Results: ChEMBL document CHEMBL3351594, “Cytotoxic dimeric epipolythiodiketopiperazines from the ascomycetous fungus Preussia typharum” (J Nat Prod, 2014)
Calls of active or inactive are those of the source. The calls are words filed in the database; no cut-off is given here.

Legend:
K562 = assay: Cytotoxicity against human K562 cells by SRB method; type: functional
Summary of the method: (§1)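 NCI-60 in vitro drug screening panel. Values are the molar concentrations giving 50% growth inhibition (GI50) and total growth inhibition (TGI).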

mTORC1 (Homo sapiens) = mTORC1 (Homo sapiens) (UniProt P42345+Q8N122+Q9BVC4); assay: Inhibition of mTORC1 in human HeLa cells assessed as inhibition of S6 kinase phosphorylation at T389 up to 100 nM after 30 mins by Western blotting analysis; type: cell-based
Chain of mTORC1 (Homo sapiens) (Q8N122 whole entry, looked up, other chains not shown): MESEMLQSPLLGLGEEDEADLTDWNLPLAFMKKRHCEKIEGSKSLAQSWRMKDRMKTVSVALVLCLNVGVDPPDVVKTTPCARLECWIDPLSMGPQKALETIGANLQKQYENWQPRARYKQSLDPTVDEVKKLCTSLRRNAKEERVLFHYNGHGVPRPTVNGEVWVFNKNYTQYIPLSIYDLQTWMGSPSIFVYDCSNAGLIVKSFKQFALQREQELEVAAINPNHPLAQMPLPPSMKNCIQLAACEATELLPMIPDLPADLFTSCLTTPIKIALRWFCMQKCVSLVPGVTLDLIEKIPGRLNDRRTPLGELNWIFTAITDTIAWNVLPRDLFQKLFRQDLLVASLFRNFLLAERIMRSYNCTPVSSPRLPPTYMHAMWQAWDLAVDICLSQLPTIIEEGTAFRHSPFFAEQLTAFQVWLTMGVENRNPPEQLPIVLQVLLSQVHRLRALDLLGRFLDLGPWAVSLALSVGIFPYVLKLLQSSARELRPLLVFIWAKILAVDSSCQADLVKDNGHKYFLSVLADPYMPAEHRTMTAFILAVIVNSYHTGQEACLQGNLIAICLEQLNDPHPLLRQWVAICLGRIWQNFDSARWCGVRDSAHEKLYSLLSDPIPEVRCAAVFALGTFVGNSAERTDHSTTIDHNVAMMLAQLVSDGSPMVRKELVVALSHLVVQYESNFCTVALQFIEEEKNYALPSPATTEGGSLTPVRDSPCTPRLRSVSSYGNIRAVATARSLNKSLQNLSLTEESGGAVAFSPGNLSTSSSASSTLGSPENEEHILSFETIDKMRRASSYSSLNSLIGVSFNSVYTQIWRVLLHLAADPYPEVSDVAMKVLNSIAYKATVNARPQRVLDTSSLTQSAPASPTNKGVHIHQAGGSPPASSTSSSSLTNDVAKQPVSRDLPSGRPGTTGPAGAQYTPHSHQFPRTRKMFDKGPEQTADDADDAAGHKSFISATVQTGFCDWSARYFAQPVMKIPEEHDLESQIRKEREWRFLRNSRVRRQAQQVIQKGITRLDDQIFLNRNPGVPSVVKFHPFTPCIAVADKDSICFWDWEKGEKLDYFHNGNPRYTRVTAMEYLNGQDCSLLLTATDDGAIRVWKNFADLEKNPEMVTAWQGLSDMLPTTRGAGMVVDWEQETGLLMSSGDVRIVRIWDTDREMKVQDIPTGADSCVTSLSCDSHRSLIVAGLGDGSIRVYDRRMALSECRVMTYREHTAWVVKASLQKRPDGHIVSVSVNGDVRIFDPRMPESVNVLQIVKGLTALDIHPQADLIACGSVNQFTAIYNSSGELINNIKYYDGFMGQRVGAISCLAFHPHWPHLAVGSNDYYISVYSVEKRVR
Chain of mTORC1 (Homo sapiens) (Q9BVC4 whole entry, looked up, other chains not shown): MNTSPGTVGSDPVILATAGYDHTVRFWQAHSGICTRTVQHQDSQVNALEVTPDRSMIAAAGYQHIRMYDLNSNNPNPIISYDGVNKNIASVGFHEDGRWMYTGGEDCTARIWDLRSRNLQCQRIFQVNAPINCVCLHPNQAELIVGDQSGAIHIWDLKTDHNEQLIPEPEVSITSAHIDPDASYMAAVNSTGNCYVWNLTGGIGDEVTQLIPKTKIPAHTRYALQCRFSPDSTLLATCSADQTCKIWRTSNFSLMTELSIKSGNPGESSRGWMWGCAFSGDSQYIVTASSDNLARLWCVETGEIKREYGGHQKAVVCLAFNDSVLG
Summary of the method: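 HeLa whole-cell lysates after vehicle or compound treatment; equal protein on SDS-PAGE, PVDF blot probed for S6 kinase, P-T389-S6 kinase and actin, ECL detection.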

TK-10 = assay: Cytotoxicity against human TK10 cells by SRB method; type: functional
Summary of the method: (§2)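 NCI-60 in vitro screen panel of human tumor lines; GI50 (molar concentration giving 50% growth inhibition) and TGI (total growth inhibition) taken from dose–response data.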

[1] = Toxicity in ip dosed athymic nude mouse xenografted with human UACC62 cells administered every 4 days; type: organism-based, UACC-62; conditions: in vivo
Summary of the method: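 Female athymic nude mice received 2 × 10^6 UACC-62 cells sc into each flank and were randomized at a median tumor volume of 150 mm3 (n = 5/group). Compound was given ip in DMSO–Cremophor (1:1) diluted in 200 μL DPBS (final ≤2.5%). Dose-tolerance testing used 10, 2 and 1.5 mg/kg (every 4 days). Mice were weighed daily for weight loss.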

Malme-3M = assay: Cytotoxicity against human MALME-3M cells by SRB method; type: functional; summary of the method: as §1
U-251 = assay: Cytotoxicity against human U251 cells by SRB method; type: functional; summary of the method: as §2
SN12C = assay: Cytotoxicity against human SN12C cells by SRB method; type: functional; summary of the method: as §2
SK-MEL-5 = assay: Cytotoxicity against human SK-MEL-5 cells by SRB method; type: functional; summary of the method: as §2
HeLa [2] = assay: Cytotoxicity against human HeLa cells; type: functional
NCI-H226 = assay: Cytotoxicity against human NCI-H226 cells by SRB method; type: functional; summary of the method: as §1
CCRF-CEM = assay: Cytotoxicity against human CCRF-CEM cells by SRB method; type: functional; summary of the method: as §1
T47D = assay: Cytotoxicity against human T47D cells by SRB method; type: functional; summary of the method: as §2
HCC 2998 = assay: Cytotoxicity against human HCC2998 cells by SRB method; type: functional; summary of the method: as §1
HeLa [3] = assay: Cytotoxicity against human HeLa cells assessed as reduction of colony formation incubated for 4 hrs followed by compound washout measured after 14 days relative to vehicle-treated control; type: functional, cell-based
Summary of the method: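 HeLa cells (300) were plated in dishes and treated with vehicle (DMSO) or compound for 4 h. They were then washed with DPBS and given fresh medium. After 14 days, colonies were fixed, stained with 0.5% crystal violet in 10% methanol and counted. Analysis was one-way ANOVA with Dunnett's post hoc test against vehicle.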

SF-268 = assay: Cytotoxicity against human SF268 cells by SRB method; type: functional; summary of the method: as §1
MCF7 = assay: Cytotoxicity against human MCF7 cells by SRB method; type: functional; summary of the method: as §1
DU-145 = assay: Cytotoxicity against human DU145 cells by SRB method; type: functional; summary of the method: as §1
[4] = Cytotoxicity against human P-gp expressing SKOV3-M6/6 cells by SRB assay; type: functional
Summary of the method: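 SRB assay in SK-OV-3/MDR-1-6/6 cells, a single-cell clone of SKOV-3/MDR1 (P-gp). Percent cell growth follows Boyd et al. GI50 was derived from dose–response curves of percent growth. Results are mean ± SE of n = 3 or 4 independent experiments. Relative resistance is calculated against parental SK-OV-3.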

CAKI-1 = assay: Cytotoxicity against human Caki1 cells by SRB method; type: functional; summary of the method: as §1
Mus musculus = assay: Toxicity in athymic nude mouse xenografted with human UACC62 cells assessed as rapid and persistent weight loss at 10 mg/kg, ip; type: organism-based, UACC-62; set-up: dose 10 mg/kg, route intraperitoneal; conditions: in vivo
SR = assay: Cytotoxicity against human SR cells by SRB method; type: functional; summary of the method: as §2
HL-60(TB) = assay: Cytotoxicity against human HL-60(TB) cells by SRB method; type: functional
Summary of the method: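 Tested in the NCI-60 in vitro screening panel. GI50 is the molar concentration giving 50% growth inhibition, and TGI is the molar concentration giving total growth inhibition.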

[5] = Cytotoxicity against human OVCAR4 cells by SRB method; type: functional; summary of the method: as §1
UACC-62 = assay: Cytotoxicity against human UACC62 cells assessed as reduction of colony formation incubated for 4 hrs followed by compound washout measured after 14 days relative to vehicle-treated control; type: functional, cell-based
Summary of the method: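 Clonogenic test: 600 UACC-62 cells (RPMI1640, 10% FBS, gentamicin) adhered, exposed 4 h to vehicle (DMSO) or compound, washed with DPBS, fresh medium, grown 14 days; fixed, 0.5% crystal violet in 10% methanol, colonies counted; duplicate/triplicate, n = 2–4 experiments; one-way ANOVA with Dunnett's vs vehicle.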

SF-295 = assay: Cytotoxicity against human SF295 cells by SRB method; type: functional; summary of the method: as §1
M14 = assay: Cytotoxicity against human M14 cells by SRB method; type: functional; summary of the method: as §1
LOX IMVI = assay: Cytotoxicity against human LOXIMVI cells by SRB method; type: functional; summary of the method: as §1
COLO 205 = assay: Cytotoxicity against human COLO205 cells by SRB method; type: functional; summary of the method: as §1
RXF 393 = assay: Cytotoxicity against human RXF393 cells by SRB method; type: functional; summary of the method: as §1
SF-539 = assay: Cytotoxicity against human SF539 cells by SRB method; type: functional; summary of the method: as §1
[6] = read-out: LC50 (the source's name)

## CC(C)[C@@]12SS[C@]3(C(=O)N1C)[C@@H](O)[C@]1(C45c6ccccc6N[C@H]4N4C(=O)[C@@]6(CO)SS[C@@]4(C(=O)N6C)[C@H]5O)c4ccccc4N[C@@H]1N3C2=O (stereo partly specified)
K562
  GI50: 14.8 nM
  TGI: 115 nM
K562; [6]
  CC50: > 50 µM
mTORC1 (Homo sapiens)
  inhibition: inactive
TK-10
  GI50: 11.7 nM
  TGI: 24.5 nM
TK-10; [6]
  CC50: 57.5 nM
[1]
  MTD at 96 h: 1.5 mg/kg
Malme-3M
  GI50: 7.8 nM
  TGI: 18.6 nM
Malme-3M; [6]
  CC50: 45.7 nM
U-251
  GI50: 17.8 nM
  TGI: 61.7 nM
U-251; [6]
  CC50: 178 nM
SN12C
  GI50: 22.9 nM
  TGI: 525 nM
SN12C; [6]
  CC50: 1780 nM
SK-MEL-5
  GI50: 14.8 nM
  TGI: 57.5 nM
SK-MEL-5; [6]
  CC50: 151 nM
HeLa [2]
  GI50: 20 nM
NCI-H226
  GI50: 10 nM
  TGI: 24 nM
NCI-H226; [6]
  CC50: 72.4 nM
CCRF-CEM
  GI50: 9.3 nM
  TGI: 38 nM
CCRF-CEM; [6]
  CC50: > 50 µM
T47D
  GI50: 9.1 nM
  TGI: 26.3 nM
T47D; [6]
  CC50: 102 nM
HCC 2998
  GI50: 53.7 nM
  TGI: 115 nM
HCC 2998; [6]
  CC50: 246 nM
HeLa [3]
  Activity: Dose-dependent effect
SF-268
  GI50: 22.4 nM
  TGI: 107 nM
SF-268; [6]
  CC50: 417 nM
MCF7
  GI50: 10 nM
  TGI: 55 nM
MCF7; [6]
  CC50: 166 nM
DU-145
  GI50: 14.8 nM
  TGI: 53.7 nM
DU-145; [6]
  CC50: 200 nM
[4]
  GI50: 33 nM
CAKI-1
  GI50: 8.7 nM
  TGI: 22.4 nM
CAKI-1; [6]
  CC50: 85.1 nM
Mus musculus
  Activity: 5%
SR
  GI50: 11.2 nM
  TGI: 31.6 nM
SR; [6]
  CC50: > 50 µM
HL-60(TB)
  GI50: 26.3 nM
  TGI: 195 nM
HL-60(TB); [6]
  CC50: > 50 µM
[5]; OVCAR-4
  GI50: 5.9 nM
  TGI: 12.9 nM
[5]; OVCAR-4, read-out: LC50 (the source's name)
  CC50: 27.5 nM
UACC-62
  Activity: Dose-dependent effect
SF-295
  GI50: 57.5 nM
  TGI: 155 nM
SF-295; [6]
  CC50: 417 nM
M14
  GI50: 13.5 nM
  TGI: 53.7 nM
M14; [6]
  CC50: 182 nM
LOX IMVI
  GI50: 8.3 nM
  TGI: 21.4 nM
LOX IMVI; [6]
  CC50: 46.8 nM
COLO 205
  GI50: 14.8 nM
  TGI: 49 nM
COLO 205; [6]
  CC50: 155 nM
RXF 393
  GI50: 7.8 nM
  TGI: 14.8 nM
RXF 393; [6]
  CC50: 28.2 nM
SF-539
  GI50: 15.1 nM
  TGI: 58.9 nM
SF-539; [6]
  CC50: 200 nM
